Converted amounts (≈) assume the structure as drawn.
What was measured:
Type in all cases: functional
Bacillus cereus [1] = assay: Antibacterial activity against Bacillus cereus CIP 6624 after 18 hrs by agar dilution method; details: CIP 6624, 18 h
Summary of the method: (§1)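 Agar-dilution MIC against Gram-positive strains. Compounds in DMSO, geometric dilutions giving final 100−0.75 mg/L in Mueller Hinton agar. Strains grown 18 h at 37 °C in trypticase soy broth, diluted in sterile water, spotted by Steers inoculator (about 1000 UFC/spot). Plates incubated 18 h at 37 °C; DMSO blank; ofloxacin positive control. MIC = lowest concentration with no visible growth.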

Bacillus cereus [2] = assay: Antibacterial activity against Bacillus cereus N190 after 18 hrs by agar dilution method; details: N190, 18 h; summary of the method: as §1
Bacillus cereus [3] = assay: Antibacterial activity against Bacillus cereus N258 after 18 hrs by agar dilution method; details: N258, 18 h; summary of the method: as §1
Bacillus cereus [4] = assay: Antibacterial activity against Bacillus cereus N349 after 18 hrs by agar dilution method; details: N349, 18 h; summary of the method: as §1
Bacillus spizizenii = assay: Antibacterial activity against Bacillus subtilis ATCC 6633 after 18 hrs by agar dilution method; details: ATCC 6633, 18 h; summary of the method: as §1
Corynebacterium striatum = assay: Antibacterial activity against Corynebacterium striatum N840 after 18 hrs by agar dilution method; details: N840, 18 h; summary of the method: as §1
Enterococcus avium = assay: Antibacterial activity against Enterococcus avium CIP 104053 after 18 hrs by agar dilution method; details: CIP 104053, 18 h; summary of the method: as §1
[5] = tested on: Enterococcus casseliflavus; assay: Antibacterial activity against Enterococcus casseliflavus N487 after 18 hrs by agar dilution method; details: N487, 18 h; summary of the method: as §1
[6] = tested on: Enterococcus casseliflavus; assay: Antibacterial activity against Enterococcus casseliflavus CIP 103018 after 18 hrs by agar dilution method; details: CIP 103018, 18 h; summary of the method: as §1
Enterococcus durans = assay: Antibacterial activity against Enterococcus durans CIP 104999 after 18 hrs by agar dilution method; details: CIP 104999, 18 h; summary of the method: as §1
Enterococcus faecalis [7] = assay: Antibacterial activity against Enterococcus faecalis CIP 103214 after 18 hrs by agar dilution method; details: CIP 103214, 18 h; summary of the method: as §1
Enterococcus faecalis [8] = assay: Antibacterial activity against Enterococcus faecalis CIP 104676 after 18 hrs by agar dilution method; details: CIP 104676, 18 h; summary of the method: as §1
Enterococcus faecalis [9] = assay: Antibacterial activity against Enterococcus faecalis N491 after 18 hrs by agar dilution method; details: N491, 18 h; summary of the method: as §1
Enterococcus faecalis [10] = assay: Antibacterial activity against Enterococcus faecalis N518 after 18 hrs by agar dilution method; details: N518, 18 h; summary of the method: as §1
Enterococcus faecalis [11] = assay: Antibacterial activity against Enterococcus faecalis N520 after 18 hrs by agar dilution method; details: N520, 18 h; summary of the method: as §1
Enterococcus faecium [12] = assay: Antibacterial activity against Enterococcus faecium CIP 103014 after 18 hrs by agar dilution method; details: CIP 103014, 18 h; summary of the method: as §1
Enterococcus faecium [13] = assay: Antibacterial activity against Enterococcus faecium CIP 107387 after 18 hrs by agar dilution method; details: CIP 107387, 18 h; summary of the method: as §1
Enterococcus faecium [14] = assay: Antibacterial activity against Enterococcus faecium N490 after 18 hrs by agar dilution method; details: N490, 18 h; summary of the method: as §1
Enterococcus faecium [15] = assay: Antibacterial activity against Enterococcus faecium N507 after 18 hrs by agar dilution method; details: N507, 18 h; summary of the method: as §1
Enterococcus faecium [16] = assay: Antibacterial activity against Enterococcus faecium N733 after 18 hrs by agar dilution method; details: N733, 18 h; summary of the method: as §1
Enterococcus faecium [17] = assay: Antibacterial activity against Enterococcus faecium N823 after 18 hrs by agar dilution method; details: N823, 18 h; summary of the method: as §1
Enterococcus gallinarum [18] = assay: Antibacterial activity against Enterococcus gallinarum CIP 105985 after 18 hrs by agar dilution method; details: CIP 105985, 18 h; summary of the method: as §1
Enterococcus gallinarum [19] = assay: Antibacterial activity against Enterococcus gallinarum N489 after 18 hrs by agar dilution method; details: N489, 18 h; summary of the method: as §1
Enterococcus gallinarum [20] = assay: Antibacterial activity against Enterococcus gallinarum N492 after 18 hrs by agar dilution method; details: N492, 18 h; summary of the method: as §1
Enterococcus hirae = assay: Antibacterial activity against Enterococcus hirae CIP 5855 after 18 hrs by agar dilution method; details: CIP 5855, 18 h; summary of the method: as §1
Listeria innocua = assay: Antibacterial activity against Listeria innocua E044 after 18 hrs by agar dilution method; details: E044, 18 h; summary of the method: as §1
Listeria monocytogenes [21] = assay: Antibacterial activity against Listeria monocytogenes CIP 103575 after 18 hrs by agar dilution method; details: CIP 103575, 18 h; summary of the method: as §1
Listeria monocytogenes [22] = assay: Antibacterial activity against Listeria monocytogenes N783 after 18 hrs by agar dilution method; details: N783, 18 h; summary of the method: as §1
Listeria monocytogenes [23] = assay: Antibacterial activity against Listeria monocytogenes N836 after 18 hrs by agar dilution method; details: N836, 18 h; summary of the method: as §1
Listeria monocytogenes [24] = assay: Antibacterial activity against Listeria monocytogenes N851 after 18 hrs by agar dilution method; details: N851, 18 h; summary of the method: as §1
Staphylococcus aureus [25] = assay: Antibacterial activity against Staphylococcus aureus ATCC 25923 after 18 hrs by agar dilution method; details: ATCC 25923, 18 h; summary of the method: as §1
Staphylococcus aureus [26] = assay: Antibacterial activity against Staphylococcus aureus ATCC 9144 oxford after 18 hrs by agar dilution method; summary of the method: as §1
Staphylococcus aureus [27] = assay: Antibacterial activity against Staphylococcus aureus CIP 483 after 18 hrs by agar dilution method; details: CIP 483, 18 h; summary of the method: as §1
Staphylococcus aureus [28] = assay: Antibacterial activity against Staphylococcus aureus CIP 53154 after 18 hrs by agar dilution method; details: CIP 53154, 18 h; summary of the method: as §1
Staphylococcus aureus [29] = assay: Antibacterial activity against Staphylococcus aureus CIP 53156 after 18 hrs by agar dilution method; details: CIP 53156, 18 h; summary of the method: as §1
Staphylococcus aureus [30] = assay: Antibacterial activity against Staphylococcus aureus CIP 5710 after 18 hrs by agar dilution method; details: CIP 5710, 18 h; summary of the method: as §1
Staphylococcus aureus [31] = assay: Antibacterial activity against Staphylococcus aureus CIP 7625 after 18 hrs by agar dilution method; details: CIP 7625, 18 h; summary of the method: as §1
Staphylococcus aureus [32] = assay: Antibacterial activity against Staphylococcus aureus CRBIP 2121 after 18 hrs by agar dilution method; details: CRBIP 2121, 18 h; summary of the method: as §1
[33] = tested on: Staphylococcus epidermidis; assay: Antibacterial activity against Staphylococcus epidermidis CIP 53124 after 18 hrs by agar dilution method; details: CIP 53124, 18 h; summary of the method: as §1
[34] = tested on: Staphylococcus haemolyticus; assay: Antibacterial activity against Staphylococcus haemolyticus CIP 8156 after 18 hrs by agar dilution method; details: CIP 8156, 18 h; summary of the method: as §1
[35] = tested on: Staphylococcus intermedius; assay: Antibacterial activity against Staphylococcus intermedius N987 after 18 hrs by agar dilution method; details: N987, 18 h; summary of the method: as §1
[36] = tested on: Staphylococcus lugdunensis; assay: Antibacterial activity against Staphylococcus lugdunensis ATCC 43809 after 18 hrs by agar dilution method; details: ATCC 43809, 18 h; summary of the method: as §1
[37] = tested on: Staphylococcus saprophyticus; assay: Antibacterial activity against Staphylococcus saprophyticus CIP 76125 after 18 hrs by agar dilution method; details: CIP 76125, 18 h; summary of the method: as §1
[38] = tested on: Staphylococcus saprophyticus; assay: Antibacterial activity against Staphylococcus saprophyticus E260 after 18 hrs by agar dilution method; details: E260, 18 h; summary of the method: as §1
Mammaliicoccus sciuri = assay: Antibacterial activity against Staphylococcus sciuri N993 after 18 hrs by agar dilution method; details: N993, 18 h; summary of the method: as §1
Streptococcus agalactiae = assay: Antibacterial activity against Streptococcus agalactiae CIP 103227 after 18 hrs by agar dilution method; details: ATCC 13813, 18 h; summary of the method: as §1
MRC5 [39] = assay: Cytotoxicity against human MRC5 cells assessed as growth inhibition at 10^-5 M after 72 hrs by MTS assay relative to control; details: MRC5, 72 h, read-out: GI
Summary of the method: (§2)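 Cells from ATCC; HCT-116 grown in RPMI 1640 and MRC5 in DMEM, each with 10% FCS and 1% glutamine, 37 °C, 5% CO2. Seeded at 2.5 × 10^3 cells/well, cultured 24 h, then exposed to compounds at 1 and 10 μM final for 72 h. MTS read-out, absorbance 490 nm; percent index from treated/control OD490 × 100, three experiments.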

MRC5 [40] = assay: Cytotoxicity against human MRC5 cells assessed as growth inhibition at 10^-6 M after 72 hrs by MTS assay relative to control; details: MRC5, 72 h, read-out: GI; summary of the method: as §2
HCT-116 [41] = assay: Cytotoxicity against human HCT116 cells assessed as growth inhibition at 10^-5 M after 72 hrs by MTS assay relative to control; details: HCT-116, 72 h, read-out: GI; summary of the method: as §2
HCT-116 [42] = assay: Cytotoxicity against human HCT116 cells assessed as growth inhibition at 10^-6 M after 72 hrs by MTS assay relative to control; details: HCT-116, 72 h, read-out: GI; summary of the method: as §2

## C=C1CC[C@H]2C(C)(C)CCC[C@]2(C)[C@H]1C[C@H](O)C1=CC(=O)OC1O (stereo not given in full)
Bacillus cereus [1]
  MIC: 24 µM (≈ 8.03 µg/mL)
Bacillus cereus [2]
  MIC: 24 µM (≈ 8.03 µg/mL)
Bacillus cereus [3]
  MIC: 24 µM (≈ 8.03 µg/mL)
Bacillus cereus [4]
  MIC: 24 µM (≈ 8.03 µg/mL)
Bacillus spizizenii
  MIC: 12 µM (≈ 4.01 µg/mL)
Corynebacterium striatum
  MIC: 96 µM (≈ 32.1 µg/mL)
Enterococcus avium
  MIC: 96 µM (≈ 32.1 µg/mL)
[5]
  MIC: > 96 µM
[6]
  MIC: > 96 µM
Enterococcus durans
  MIC: 48 µM (≈ 16.1 µg/mL)
Enterococcus faecalis [7]
  MIC: > 96 µM
Enterococcus faecalis [8]
  MIC: 96 µM (≈ 32.1 µg/mL)
Enterococcus faecalis [9]
  MIC: 96 µM (≈ 32.1 µg/mL)
Enterococcus faecalis [10]
  MIC: > 96 µM
Enterococcus faecalis [11]
  MIC: 96 µM (≈ 32.1 µg/mL)
Enterococcus faecium [12]
  MIC: > 96 µM
Enterococcus faecium [13]
  MIC: > 96 µM
Enterococcus faecium [14]
  MIC: > 96 µM
Enterococcus faecium [15]
  MIC: > 96 µM
Enterococcus faecium [16]
  MIC: > 96 µM
Enterococcus faecium [17]
  MIC: > 96 µM
Enterococcus gallinarum [18]
  MIC: > 96 µM
Enterococcus gallinarum [19]
  MIC: 96 µM (≈ 32.1 µg/mL)
Enterococcus gallinarum [20]
  MIC: 96 µM (≈ 32.1 µg/mL)
Enterococcus hirae
  MIC: > 96 µM
Listeria innocua
  MIC: > 96 µM
Listeria monocytogenes [21]
  MIC: 96 µM (≈ 32.1 µg/mL)
Listeria monocytogenes [22]
  MIC: 96 µM (≈ 32.1 µg/mL)
Listeria monocytogenes [23]
  MIC: 96 µM (≈ 32.1 µg/mL)
Listeria monocytogenes [24]
  MIC: 96 µM (≈ 32.1 µg/mL)
Staphylococcus aureus [25]
  MIC: 48 µM (≈ 16.1 µg/mL)
Staphylococcus aureus [26]
  MIC: 48 µM (≈ 16.1 µg/mL)
Staphylococcus aureus [27]
  MIC: 48 µM (≈ 16.1 µg/mL)
Staphylococcus aureus [28]
  MIC: 48 µM (≈ 16.1 µg/mL)
Staphylococcus aureus [29]
  MIC: 48 µM (≈ 16.1 µg/mL)
Staphylococcus aureus [30]
  MIC: 48 µM (≈ 16.1 µg/mL)
Staphylococcus aureus [31]
  MIC: 48 µM (≈ 16.1 µg/mL)
Staphylococcus aureus [32]
  MIC: 48 µM (≈ 16.1 µg/mL)
[33]
  MIC: 48 µM (≈ 16.1 µg/mL)
[34]
  MIC: 24 µM (≈ 8.03 µg/mL)
[35]
  MIC: 24 µM (≈ 8.03 µg/mL)
[36]
  MIC: 48 µM (≈ 16.1 µg/mL)
[37]
  MIC: 48 µM (≈ 16.1 µg/mL)
[38]
  MIC: 48 µM (≈ 16.1 µg/mL)
Mammaliicoccus sciuri
  MIC: 96 µM (≈ 32.1 µg/mL)
Streptococcus agalactiae
  MIC: 24 µM (≈ 8.03 µg/mL)
MRC5 [39]
  inhibition of growth at 10 µM: 67%
MRC5 [40]
  inhibition of growth at 1 µM: 19%
HCT-116 [41]
  inhibition of growth at 10 µM: 90%
HCT-116 [42]
  inhibition of growth at 1 µM: 1%

— ChEMBL document CHEMBL3585281, “Antibacterial Labdane Diterpenoids from Vitex vestita” (2015)
